Measured values reported in ChEMBL document CHEMBL2424574, “Structure-activity relationships and pharmacophore model of a noncompetitive pyrazoline containing class of GluN2C/GluN2D selective antagonists” (J Med Chem, 2013).

What was measured:
Rattus norvegicus [1] = species on record: Rattus norvegicus; test: Selectivity ratio of IC50 for recombinant rat GluN2A receptor to IC50 for recombinant rat GluN2D receptor
Procedure, shortened: (§1)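 Rat GluN1 co-expressed with GluN2A, GluN2B or GluN2D in Xenopus oocytes. Two-electrode voltage clamp at −40 mV in 90 NaCl, 1 KCl, 0.5 BaCl2, 0.005 EDTA, 10 HEPES (mM), pH 7.4, 23 °C; final DMSO 0.1–0.05%. IC50s came from Hill fits to averaged composite concentration-response curves (5–24 oocytes, 2–4 frogs). Ratio is GluN2A or GluN2B IC50 over GluN2D IC50.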

[2] = target: Glutamate receptor ionotropic, NMDA 2A (Rattus norvegicus, UniProt P35439+Q00959); test: Negative allosteric modulation of recombinant rat GluN2A receptor expressed in Xenopus laevis oocytes by two-electrode voltage clamp method; type: cell-based, Oocyte
Procedure, shortened: (§2)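 Two-electrode voltage clamp of Xenopus oocytes expressing rat GluN1 with GluN2A, 2B, 2C or 2D. Holding potential −40 mV in recording solution (mM: 90 NaCl, 1 KCl, 0.5 BaCl2, 0.005 EDTA, 10 HEPES, pH 7.4, 23 °C). Compounds diluted from 20 mM DMSO stocks to 0.05–0.1% final DMSO. IC50 from a Hill fit to the averaged composite concentration–response curve, 5–24 oocytes from 2–4 frogs.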

[3] = target: Glutamate receptor ionotropic, NMDA 2D (Rattus norvegicus, UniProt P35439+Q62645); test: Negative allosteric modulation of recombinant rat GluN2D receptor expressed in Xenopus laevis oocytes by two-electrode voltage clamp method; type: cell-based, Oocyte; procedure, shortened: as §2
[4] = target: Glutamate receptor ionotropic, NMDA 2C (Rattus norvegicus, UniProt P35439+Q00961); test: Negative allosteric modulation of recombinant rat GluN2C receptor expressed in Xenopus laevis oocytes by two-electrode voltage clamp method; type: cell-based, Oocyte; procedure, shortened: as §2
Rattus norvegicus [5] = species on record: Rattus norvegicus; test: Selectivity ratio of IC50 for recombinant rat GluN2B receptor to IC50 for recombinant rat GluN2D receptor; procedure, shortened: as §1
[6] = target: Glutamate receptor ionotropic, NMDA 2B (Rattus norvegicus, UniProt P35439+Q00960); test: Negative allosteric modulation of recombinant rat GluN2B receptor expressed in Xenopus laevis oocytes by two-electrode voltage clamp method; type: cell-based, Oocyte; procedure, shortened: as §2
Glutamate receptor ionotropic, NMDA 2B, sequence (Q00960 whole entry, one chain of several): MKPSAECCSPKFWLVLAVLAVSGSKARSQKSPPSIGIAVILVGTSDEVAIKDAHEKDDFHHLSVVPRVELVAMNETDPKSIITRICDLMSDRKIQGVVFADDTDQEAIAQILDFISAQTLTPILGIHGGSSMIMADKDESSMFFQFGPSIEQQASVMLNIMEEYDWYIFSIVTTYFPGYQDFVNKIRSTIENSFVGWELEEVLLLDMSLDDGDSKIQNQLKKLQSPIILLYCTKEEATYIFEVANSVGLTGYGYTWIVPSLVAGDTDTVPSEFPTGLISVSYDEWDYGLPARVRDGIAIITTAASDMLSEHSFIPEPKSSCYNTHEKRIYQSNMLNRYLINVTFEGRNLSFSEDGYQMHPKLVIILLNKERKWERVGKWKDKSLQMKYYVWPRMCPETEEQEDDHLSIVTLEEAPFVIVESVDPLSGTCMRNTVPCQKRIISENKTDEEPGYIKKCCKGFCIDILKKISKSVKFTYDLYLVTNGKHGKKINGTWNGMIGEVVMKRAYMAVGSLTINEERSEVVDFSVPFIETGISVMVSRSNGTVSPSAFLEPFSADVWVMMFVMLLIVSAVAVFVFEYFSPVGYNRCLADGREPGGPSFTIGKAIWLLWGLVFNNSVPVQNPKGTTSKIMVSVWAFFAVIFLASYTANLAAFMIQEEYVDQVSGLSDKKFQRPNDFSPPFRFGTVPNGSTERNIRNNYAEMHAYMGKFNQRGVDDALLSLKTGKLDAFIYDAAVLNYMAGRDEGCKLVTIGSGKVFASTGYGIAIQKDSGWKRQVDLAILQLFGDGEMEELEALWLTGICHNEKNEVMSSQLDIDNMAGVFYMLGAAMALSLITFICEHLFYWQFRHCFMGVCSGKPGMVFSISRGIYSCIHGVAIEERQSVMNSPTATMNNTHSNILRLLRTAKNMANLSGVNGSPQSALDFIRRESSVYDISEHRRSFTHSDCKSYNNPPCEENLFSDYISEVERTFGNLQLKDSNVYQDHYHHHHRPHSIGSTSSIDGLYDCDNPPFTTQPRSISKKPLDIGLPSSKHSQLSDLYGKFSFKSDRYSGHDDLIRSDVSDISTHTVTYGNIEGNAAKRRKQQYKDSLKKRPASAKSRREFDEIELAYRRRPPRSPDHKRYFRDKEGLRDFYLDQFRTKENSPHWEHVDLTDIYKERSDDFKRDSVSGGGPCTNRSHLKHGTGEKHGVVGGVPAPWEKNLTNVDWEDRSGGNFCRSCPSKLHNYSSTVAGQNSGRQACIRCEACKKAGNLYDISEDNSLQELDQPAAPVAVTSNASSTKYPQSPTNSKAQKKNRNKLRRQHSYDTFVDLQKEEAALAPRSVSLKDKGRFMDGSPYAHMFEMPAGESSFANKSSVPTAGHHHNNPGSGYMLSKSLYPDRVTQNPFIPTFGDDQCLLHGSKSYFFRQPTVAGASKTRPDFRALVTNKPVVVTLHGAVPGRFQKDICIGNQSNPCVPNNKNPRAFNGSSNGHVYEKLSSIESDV

Glutamate receptor ionotropic, NMDA 2D, sequence (Q62645 whole entry, one chain of several): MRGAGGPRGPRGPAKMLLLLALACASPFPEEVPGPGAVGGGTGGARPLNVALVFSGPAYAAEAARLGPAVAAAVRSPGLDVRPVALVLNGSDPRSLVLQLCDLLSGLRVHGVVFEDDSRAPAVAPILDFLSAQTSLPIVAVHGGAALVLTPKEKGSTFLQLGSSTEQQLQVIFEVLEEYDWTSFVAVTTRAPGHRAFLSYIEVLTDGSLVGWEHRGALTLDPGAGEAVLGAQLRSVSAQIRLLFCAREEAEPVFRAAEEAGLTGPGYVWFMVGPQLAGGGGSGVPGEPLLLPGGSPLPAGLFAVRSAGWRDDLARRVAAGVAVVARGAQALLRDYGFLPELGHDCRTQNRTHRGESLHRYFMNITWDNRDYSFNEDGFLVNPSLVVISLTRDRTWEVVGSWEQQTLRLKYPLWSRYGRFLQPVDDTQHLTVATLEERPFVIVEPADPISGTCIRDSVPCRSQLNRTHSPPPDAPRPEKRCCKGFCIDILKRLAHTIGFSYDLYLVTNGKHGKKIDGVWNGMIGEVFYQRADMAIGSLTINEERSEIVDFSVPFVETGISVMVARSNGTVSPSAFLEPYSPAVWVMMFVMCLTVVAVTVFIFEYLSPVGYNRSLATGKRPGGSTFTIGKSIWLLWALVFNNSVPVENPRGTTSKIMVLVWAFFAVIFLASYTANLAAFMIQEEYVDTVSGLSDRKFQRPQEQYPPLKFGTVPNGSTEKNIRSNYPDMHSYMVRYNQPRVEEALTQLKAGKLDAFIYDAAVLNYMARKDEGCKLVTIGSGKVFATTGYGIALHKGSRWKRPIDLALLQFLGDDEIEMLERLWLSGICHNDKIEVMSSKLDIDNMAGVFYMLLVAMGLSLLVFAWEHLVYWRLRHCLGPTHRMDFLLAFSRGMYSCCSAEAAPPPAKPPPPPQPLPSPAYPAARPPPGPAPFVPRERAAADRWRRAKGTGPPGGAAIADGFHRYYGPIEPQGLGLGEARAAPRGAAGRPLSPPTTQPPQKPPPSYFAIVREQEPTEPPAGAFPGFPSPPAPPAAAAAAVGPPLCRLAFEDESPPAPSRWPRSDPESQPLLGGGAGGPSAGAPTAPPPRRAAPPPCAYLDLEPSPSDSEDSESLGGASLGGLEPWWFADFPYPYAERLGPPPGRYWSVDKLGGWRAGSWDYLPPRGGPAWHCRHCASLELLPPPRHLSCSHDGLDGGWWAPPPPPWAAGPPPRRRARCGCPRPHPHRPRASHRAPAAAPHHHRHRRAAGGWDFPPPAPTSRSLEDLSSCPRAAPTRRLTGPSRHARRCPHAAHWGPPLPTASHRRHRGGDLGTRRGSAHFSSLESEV
Glutamate receptor ionotropic, NMDA 2C, sequence (Q00961 whole entry, one chain of several): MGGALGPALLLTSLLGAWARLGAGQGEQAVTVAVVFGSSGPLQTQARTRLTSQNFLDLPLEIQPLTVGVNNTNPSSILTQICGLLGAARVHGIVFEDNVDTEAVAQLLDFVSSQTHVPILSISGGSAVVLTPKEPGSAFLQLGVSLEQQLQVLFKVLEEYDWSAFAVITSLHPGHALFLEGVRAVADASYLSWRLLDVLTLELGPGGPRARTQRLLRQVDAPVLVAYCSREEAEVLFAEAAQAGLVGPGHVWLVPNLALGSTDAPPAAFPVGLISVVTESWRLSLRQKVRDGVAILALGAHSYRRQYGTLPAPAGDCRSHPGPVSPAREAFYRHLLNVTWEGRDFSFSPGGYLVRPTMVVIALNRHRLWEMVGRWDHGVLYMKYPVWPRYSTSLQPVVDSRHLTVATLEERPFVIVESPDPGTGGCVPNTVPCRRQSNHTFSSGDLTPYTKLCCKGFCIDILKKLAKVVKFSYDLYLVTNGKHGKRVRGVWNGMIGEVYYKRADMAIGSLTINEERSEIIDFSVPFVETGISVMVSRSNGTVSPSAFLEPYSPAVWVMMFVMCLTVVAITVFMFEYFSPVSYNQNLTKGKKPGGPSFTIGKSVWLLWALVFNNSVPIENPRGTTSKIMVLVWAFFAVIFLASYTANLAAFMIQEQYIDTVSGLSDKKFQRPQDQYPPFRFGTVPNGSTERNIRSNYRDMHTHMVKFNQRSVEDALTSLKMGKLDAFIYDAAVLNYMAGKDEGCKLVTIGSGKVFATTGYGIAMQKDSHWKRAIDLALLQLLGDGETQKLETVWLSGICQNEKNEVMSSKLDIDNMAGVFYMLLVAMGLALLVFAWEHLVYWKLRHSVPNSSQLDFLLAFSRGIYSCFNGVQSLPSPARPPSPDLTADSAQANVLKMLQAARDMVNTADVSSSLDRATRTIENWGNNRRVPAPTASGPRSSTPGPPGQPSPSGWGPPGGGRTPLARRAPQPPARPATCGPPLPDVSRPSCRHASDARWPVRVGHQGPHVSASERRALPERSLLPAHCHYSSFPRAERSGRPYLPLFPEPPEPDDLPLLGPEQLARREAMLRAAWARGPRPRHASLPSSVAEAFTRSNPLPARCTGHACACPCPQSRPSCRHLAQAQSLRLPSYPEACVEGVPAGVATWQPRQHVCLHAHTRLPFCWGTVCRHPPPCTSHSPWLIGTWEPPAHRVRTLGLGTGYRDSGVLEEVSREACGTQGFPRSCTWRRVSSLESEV

Row | Structure (SMILES) | Ratio IC50 (Rattus norvegicus [1]) | IC50 [2] | IC50 [3] | IC50 [4] | Ratio IC50 (Rattus norvegicus [5]) | IC50 [6]
1 | O=C(O)CCC(=O)N1N=C(c2c(-c3cc(Cl)cc(Cl)c3)c3ccccc3[nH]c2=O)CC1c1ccc(Cl)cc1 (stereo not drawn) | 8 | 5.5 µM | 0.7 µM | 0.78 µM | 19 | 13 µM
2 | O=C(O)CCC(=O)N1N=C(c2c(-c3ccc(Cl)cc3)c3ccccc3[nH]c2=O)C[C@@H]1c1ccc(Cl)cc1 | 23 | 45 µM | 1.9 µM | 2.1 µM | 49 | 52 µM
3 | O=C(O)CCC(=O)N1N=C(c2c(-c3ccc(Br)cc3)c3ccccc3[nH]c2=O)CC1c1ccc(Cl)cc1 (stereo not drawn) | – | 10 µM | 0.29 µM | 0.56 µM | – | 23 µM
4 | O=C(O)CCC(=O)N1N=C(c2c(-c3ccc(F)c(F)c3)c3ccccc3[nH]c2=O)CC1c1ccc(Cl)cc1 (stereo not drawn) | 32 | 21 µM | 0.66 µM | 0.78 µM | 108 | 71 µM
5 | O=C(O)CCC(=O)N1N=C(c2c(-c3ccc(Cl)cc3)c3ccccc3[nH]c2=O)CC1c1ccc(Br)cc1 (stereo not drawn) | 37 | 19 µM | 0.51 µM | 0.95 µM | 67 | 34 µM
6 | COc1ccc(C2CC(c3c(O)nc4ccc(Cl)cc4c3-c3ccccc3)=NN2C(=O)CCC(=O)O)cc1 (stereo not drawn) | 9 | – | – | – | 9 | –
7 | O=C(O)CCC(=O)N1N=C(c2c(-c3ccc(C(F)(F)F)cc3)c3ccccc3[nH]c2=O)CC1c1ccc(Cl)cc1 (stereo not drawn) | 10 | 29 µM | 2.8 µM | 3.6 µM | 14 | 39 µM
8 | O=C(O)/C=C\C(=O)N1N=C(c2c(-c3ccc(Br)cc3)c3ccccc3[nH]c2=O)CC1c1ccc(Cl)cc1 (stereo not drawn) | 21 | 12 µM | 0.57 µM | 1 µM | 30 | 17 µM
9 | O=C(O)CCC(=O)N1N=C(c2c(-c3cccc(C(F)(F)F)c3)c3ccccc3[nH]c2=O)CC1c1ccc(Cl)cc1 (stereo not drawn) | 11 | 28 µM | 2.6 µM | 3.4 µM | 18 | 47 µM
10 | O=C(O)CCC(=O)N1N=C(c2c(-c3ccc(Cl)c(Cl)c3)c3ccccc3[nH]c2=O)CC1c1ccc(Cl)cc1 (stereo not drawn) | 8 | 7.7 µM | 0.91 µM | 0.79 µM | 22 | 20 µM
11 | O=C(O)CCC(=O)N1N=C(c2c(-c3cc(F)cc(F)c3)c3ccccc3[nH]c2=O)CC1c1ccc(Cl)cc1 (stereo not drawn) | 26 | 21 µM | 0.81 µM | 1.1 µM | 123 | 100 µM
12 | COc1ccc(-c2c(C3=NN(C(=O)CCC(=O)O)C(c4ccc(Cl)cc4)C3)c(=O)[nH]c3ccccc23)cc1 (stereo not drawn) | 27 | 62 µM | 2.3 µM | 5 µM | 33 | 75 µM
13 | Cc1ccc(-c2c(C3=NN(C(=O)CCC(=O)O)C(c4ccc(Cl)cc4)C3)c(=O)[nH]c3ccccc23)cc1 (stereo not drawn) | 24 | 33 µM | 1.4 µM | 2.5 µM | 30 | 42 µM
14 | O=C(O)CCCN1N=C(c2c(-c3ccc(Cl)cc3)c3ccccc3[nH]c2=O)CC1c1ccc(Cl)cc1 (stereo not drawn) | 34 | 58 µM | – | – | 31 | 53 µM
15 | NC(=O)CCC(=O)N1N=C(c2c(-c3ccc(Cl)cc3)c3ccccc3[nH]c2=O)CC1c1ccc(Cl)cc1 (stereo not drawn) | 31 | 34 µM | 1.1 µM | 2 µM | 18 | 20 µM
16 | O=C(O)CCC(=O)N1N=C(c2c(-c3ccc(Cl)cc3)c3ccccc3[nH]c2=O)CC1c1ccccc1 (stereo not drawn) | 4 | 49 µM | 11 µM | 13 µM | 13 | 143 µM
17 | O=C(O)/C=C\C(=O)N1N=C(c2c(-c3ccccc3)c3cc(Cl)ccc3[nH]c2=O)CC1c1ccc(Br)cc1 (stereo not drawn) | 15 | 74 µM | 5 µM | 8.9 µM | 7 | 37 µM
18 | O=C(O)CCC(=O)N1N=C(c2c(-c3ccc(F)c(Cl)c3)c3ccccc3[nH]c2=O)CC1c1ccc(Cl)cc1 (stereo not drawn) | 19 | 19 µM | 1 µM | 1.4 µM | 34 | 34 µM
19 | O=C(O)CCC(=O)N1N=C(c2c(-c3ccc(Br)cc3)c3ccccc3[nH]c2=O)CC1c1ccc(Br)cc1 (stereo not drawn) | 33 | 13 µM | – | – | 59 | 23 µM
20 | O=C(O)CCC(=O)N1N=C(c2c(-c3ccc(Cl)cc3)c3ccccc3[nH]c2=O)C[C@H]1c1ccc(Cl)cc1 | 78 | 13 µM | – | 0.22 µM | 156 | 26 µM
21 | O=C(O)CCCC(=O)N1N=C(c2c(-c3ccc(Br)cc3)c3ccccc3[nH]c2=O)CC1c1ccc(Cl)cc1 (stereo not drawn) | 33 | 10 µM | 0.32 µM | 0.6 µM | 91 | 29 µM
22 | O=C(O)CCC(=O)N1N=C(c2c(-c3ccc(Br)cc3)c3ccccc3[nH]c2=O)CC1c1ccccc1 (stereo not drawn) | 7 | 64 µM | 9.1 µM | 10 µM | 12 | 113 µM

Next, values leading:

Row | Ratio IC50 (Rattus norvegicus [1]) | IC50 [2] | IC50 [3] | IC50 [4] | Ratio IC50 (Rattus norvegicus [5]) | IC50 [6] | Structure (SMILES)
23 | 20 | 80 µM | – | 5 µM | 13 | 54 µM | O=C(O)CCC(=O)N1N=C(c2c(-c3ccccc3)c3cc(Cl)ccc3[nH]c2=O)CC1c1ccc(C(F)(F)F)cc1 (stereo not drawn)
24 | 10 | 109 µM | 11 µM | 10 µM | 8 | 92 µM | O=C(O)CCCC(=O)N1N=C(c2c(-c3ccccc3)c3cc(Cl)ccc3[nH]c2=O)CC1c1ccc([N+](=O)[O-])cc1 (stereo not drawn)
25 | 13 | 24 µM | 1.9 µM | 4 µM | 37 | 71 µM | Cc1cccc(-c2c(C3=NN(C(=O)CCC(=O)O)C(c4ccc(Cl)cc4)C3)c(=O)[nH]c3ccccc23)c1 (stereo not drawn)
26 | 85 | 91 µM | 1.1 µM | 0.9 µM | 42 | 45 µM | O=C(O)CCC(=O)N1N=C(c2c(-c3ccccc3)c3cc(Cl)ccc3[nH]c2=O)CC1c1ccc([N+](=O)[O-])cc1 (stereo not drawn)
27 | – | 197 µM | 21 µM | 28 µM | – | 187 µM | COc1ccc(C2CC(c3c(-c4ccccc4)c4cc(Cl)ccc4[nH]c3=O)=NN2C(=O)CCC(=O)O)cc1 (stereo not drawn)
28 | – | – | 88 µM | 86 µM | – | – | O=C(O)CCC(=O)N1N=C(c2c(-c3ccccc3)c3cc(Cl)ccc3[nH]c2=O)CC1c1ccccc1 (stereo not drawn)
29 | 36 | 21 µM | 0.58 µM | 1 µM | 98 | 57 µM | O=C(O)CCC(=O)N1N=C(c2c(-c3ccc(F)cc3)c3ccccc3[nH]c2=O)CC1c1ccc(Cl)cc1 (stereo not drawn)
30 | 20 | 20 µM | 1 µM | 2.1 µM | 43 | 43 µM | O=C(O)CCC(=O)N1N=C(c2c(-c3cccc(Cl)c3)c3ccccc3[nH]c2=O)CC1c1ccc(Cl)cc1 (stereo not drawn)
31 | 14 | 47 µM | 3.4 µM | 4.1 µM | 26 | 90 µM | O=C(O)CCC(=O)N1N=C(c2c(-c3ccc(Cl)cc3)c3ccccc3[nH]c2=O)CC1c1ccc(F)cc1 (stereo not drawn)
32 | 12 | 34 µM | 2.9 µM | 3.8 µM | 26 | 75 µM | O=C(O)CCC(=O)N1N=C(c2c(-c3ccc(Br)cc3)c3ccccc3[nH]c2=O)CC1c1ccc(F)cc1 (stereo not drawn)
33 | 24 | 110 µM | 4.5 µM | 7.8 µM | 34 | 152 µM | COc1cccc(-c2c(C3=NN(C(=O)CCC(=O)O)C(c4ccc(Cl)cc4)C3)c(=O)[nH]c3ccccc23)c1 (stereo not drawn)
34 | 67 | 46 µM | 0.69 µM | 1.1 µM | 101 | 70 µM | O=C(O)CCC(=O)N1N=C(c2c(-c3cccc(F)c3)c3ccccc3[nH]c2=O)CC1c1ccc(Cl)cc1 (stereo not drawn)
35 | 20 | 78 µM | 4 µM | 6.4 µM | 23 | 90 µM | O=C(O)CCCC(=O)N1N=C(c2c(-c3ccccc3)c3cc(Cl)ccc3[nH]c2=O)CC1c1ccc(Br)cc1 (stereo not drawn)
36 | 9 | 128 µM | 14 µM | 23 µM | 6 | 87 µM | O=C(O)CCC(=O)N1N=C(c2c(-c3ccccc3)c3cc(Cl)ccc3[nH]c2=O)CC1c1ccc(F)cc1 (stereo not drawn)
